Experimental data as given in ChEMBL document CHEMBL1157101, “A series of alpha-heterocyclic carboxaldehyde thiosemicarbazones inhibit topoisomerase IIalpha catalytic activity” (J Med Chem, 2010).
Activity calls are given as the source filed them. The rule behind the calls is not given here.

How the values were obtained:
[1] = target: T1, DNA topoisomerase 2-alpha (Homo sapiens, UniProt P11388); test: Inhibition of human topoisomerase 2alpha-mediated relaxation of pBR322
[2] = target: T1, DNA topoisomerase 2-alpha; test: Inhibition of topoisomerase-2 alpha in human HT-29 cells assessed as reversal of etoposide-mediated DNA double strand break measured as phosphorylated histone2A level at 1 uM by immunostaining; format: cell-based
[3] = target: T1, DNA topoisomerase 2-alpha; test: Inhibition of topoisomerase-2 alpha in human HT-29 cells assessed as reversal of etoposide-mediated DNA double strand break measured as phosphorylated histone2A level at 30 uM by immunostaining; format: cell-based
KB = test: Antiproliferative activity against human KB cells after 72 hrs by sulforhodamine B assay; format: functional, cell-based
How it was run: (§1)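 Cells seeded and exposed in triplicate to graded compound concentrations for 72 h. Suspension cells read by MTT conversion to coloured product; adherent cells read by sulforhodamine B. IC50 (50% growth inhibition versus untreated control) derived by the Logit method.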

HL60/MX2 = test: Cytotoxicity against human HL60/MX2 cells; format: functional, cell-based
[4] = target: T1, DNA topoisomerase 2-alpha; test: Inhibition of human topoisomerase 2alpha-mediated decatenation of kDNA
HT-29 [5] = test: Inhibition of DNA synthesis in human HT-29 cells measured up to 8 hrs by BrdU incorporation assay; format: functional, cell-based
How it was run: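 HT-29 cells; DNA synthesis measured by BrdU incorporation with flow detection.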

[6] = Antiproliferative activity against human KB/VCR cells after 72 hrs by sulforhodamine B assay; format: functional, cell-based; how it was run: as §1
[7] = target: T1, DNA topoisomerase 2-alpha; test: Inhibition of human topoisomerase 2 alpha-mediated decatenation of kDNA at 100 uM after 15 mins
[8] = target: T1, DNA topoisomerase 2-alpha; test: Inhibition of topoisomerase 2-mediated displacement of ethidium bromide from DNA assessed as decrease in fluorescence
A-375 = test: Antiproliferative activity against human A375 cells after 72 hrs by sulforhodamine B assay; format: functional, cell-based; details: A-375, 72 h; how it was run: as §1
K562 = test: Antiproliferative activity against human K562 cells after 72 hrs by sulforhodamine B assay; format: functional, cell-based; details: K562, 72 h; how it was run: as §1
Bel-7402 = test: Antiproliferative activity against human Bel7402 cells after 72 hrs by sulforhodamine B assay; format: functional, cell-based; details: Bel-7402, 72 h; how it was run: as §1
Mus musculus [9] = test: Toxicity in Kunming mouse bearing mouse S180 cells assessed as change in body weight at 12.5 mg/kg/day, ip for 7 days (reference value: 17.9 g); format: organism-based, CCRF S-180; parameters: route intraperitoneal; details: in vivo, 168 h
How it was run: (§2)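 Female Kunming mice, 7 weeks old and 18-22 g, were inoculated sc in the right armpit with S-180 sarcoma. From the next day they received ip injections at the stated daily dose for 7 days, alongside a normal-saline control group. Body weight was recorded at the start and at the end of treatment.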

LoVo = test: Antiproliferative activity against human LoVo cells after 72 hrs by sulforhodamine B assay; format: functional, cell-based; how it was run: as §1
[10] = target: T1, DNA topoisomerase 2-alpha; test: Inhibition of topoisomerase 2alpha-mediated displacement of Hoechst 33258 from DNA assessed as decrease in fluorescence; details: concentration not given here
[11] = target: T1, DNA topoisomerase 2-alpha; test: Binding affinity to human topoisomerase 2 alpha ATPase domain
How it was run: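 Surface plasmon resonance. Human Topo IIα ATPase domain immobilised on CM5 chips after activation of surface carboxyl groups. Serial compound dilutions flowed over the chip and sensorgrams recorded. KD obtained by steady-state affinity fitting.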

[12] = target: T1, DNA topoisomerase 2-alpha; test: Inhibition of topoisomerase-2 alpha in human HL60/MX2 cells assessed as antagonization of enzyme-DNA cleavage complex at 100 uM; format: cell-based
HT-29 [13] = test: Cell cycle arrest in human HT-29 cells assessed as accumulation at G1 phase at 0.5 to 1 uM after 24 hrs by flow cytometry; format: functional, cell-based
How it was run: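 HT-29 cells stained with propidium iodide; cell-cycle distribution determined by flow cytometry.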

HT-29 [14] = test: Antiproliferative activity against human HT-29 cells after 72 hrs by sulforhodamine B assay; format: functional, cell-based; details: HT-29, 72 h; how it was run: as §1
[15] = Antiproliferative activity against human MCF7/ADR cells after 72 hrs by sulforhodamine B assay; format: functional, cell-based; details: NCI/ADR-RES; how it was run: as §1
[16] = target: T1, DNA topoisomerase 2-alpha; test: Inhibition of human topoisomerase 2alpha binding to pBR322 DNA binding by electrophoretic mobility shift assay
How it was run: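 Electrophoretic mobility shift assay. 0.2 μg supercoiled pBR322 with 200 nM human Topo IIα, ± compound, 10 min at 37 °C. Separated 90 min on 1% agarose containing 0.5 μg/mL ethidium bromide in TAE.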

Mus musculus [17] = test: Toxicity in Kunming mouse bearing mouse S180 cells assessed as change in body weight at 50 mg/kg/day, ip for 7 days (reference value: 17.9 g); format: organism-based, CCRF S-180; parameters: route intraperitoneal; details: in vivo, 168 h; how it was run: as §2
HT-29 [18] = test: Cytotoxicity against human HT-29 cells after 72 hrs in presence of FeSO4; format: functional, cell-based
Mus musculus [19] = test: Toxicity in Kunming mouse bearing mouse S180 cells assessed as change in body weight at 25 mg/kg/day, ip for 7 days (reference value: 17.9 g); format: organism-based, CCRF S-180; parameters: route intraperitoneal; details: in vivo, 168 h; how it was run: as §2
CCRF S-180 = test: Antitumor activity against mouse S180 cells transplanted in Kunming mouse assessed as inhibition of tumor growth at 25 mg/kg/day, ip for 7 days; format: functional; details: CCRF S-180, ip, 168 h, route intraperitoneal
How it was run: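 Female Kunming mice, 7 weeks old, 18-22 g, inoculated sc in the right armpit with S-180 sarcoma. Dosing began the next day, ip daily for 7 days; normal saline given iv as control. Tumours excised and weighed after treatment. Inhibitory rate (%) = (mean control tumour weight − mean treated tumour weight)/mean control tumour weight × 100.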

[20] = target: T2, DNA topoisomerase 1 (Homo sapiens) (UniProt P11387); test: Inhibition of human topoisomerase 1-mediated relaxation of pBR322 at 100 uM
T2 sequence (whole entry): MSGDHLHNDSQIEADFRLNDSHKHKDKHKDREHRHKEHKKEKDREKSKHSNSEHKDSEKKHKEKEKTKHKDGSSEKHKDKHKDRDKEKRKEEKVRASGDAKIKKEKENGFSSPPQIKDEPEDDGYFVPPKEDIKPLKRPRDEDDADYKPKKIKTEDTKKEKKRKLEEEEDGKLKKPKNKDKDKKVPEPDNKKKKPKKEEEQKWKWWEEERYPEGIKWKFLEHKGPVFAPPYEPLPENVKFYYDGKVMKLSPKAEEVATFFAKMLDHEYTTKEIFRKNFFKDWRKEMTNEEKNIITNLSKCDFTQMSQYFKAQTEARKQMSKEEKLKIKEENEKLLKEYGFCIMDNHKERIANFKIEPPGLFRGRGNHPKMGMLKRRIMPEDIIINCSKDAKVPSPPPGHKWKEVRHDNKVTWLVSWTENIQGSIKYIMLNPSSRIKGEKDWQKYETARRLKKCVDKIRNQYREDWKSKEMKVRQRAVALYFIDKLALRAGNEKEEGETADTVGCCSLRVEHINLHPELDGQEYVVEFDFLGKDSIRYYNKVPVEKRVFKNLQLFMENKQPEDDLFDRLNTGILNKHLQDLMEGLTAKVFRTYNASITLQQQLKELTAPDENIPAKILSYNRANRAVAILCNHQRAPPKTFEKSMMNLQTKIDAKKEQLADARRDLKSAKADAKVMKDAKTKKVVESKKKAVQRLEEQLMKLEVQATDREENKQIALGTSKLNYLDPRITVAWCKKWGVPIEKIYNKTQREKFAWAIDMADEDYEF

HL-60 = test: Antiproliferative activity against human HL60 cells after 72 hrs by sulforhodamine B assay; format: functional, cell-based; details: HL-60, 72 h, in the assay text read “MTT assay” for “sulforhodamine B assay”; how it was run: as §1

T1 sequence (P11388 whole entry): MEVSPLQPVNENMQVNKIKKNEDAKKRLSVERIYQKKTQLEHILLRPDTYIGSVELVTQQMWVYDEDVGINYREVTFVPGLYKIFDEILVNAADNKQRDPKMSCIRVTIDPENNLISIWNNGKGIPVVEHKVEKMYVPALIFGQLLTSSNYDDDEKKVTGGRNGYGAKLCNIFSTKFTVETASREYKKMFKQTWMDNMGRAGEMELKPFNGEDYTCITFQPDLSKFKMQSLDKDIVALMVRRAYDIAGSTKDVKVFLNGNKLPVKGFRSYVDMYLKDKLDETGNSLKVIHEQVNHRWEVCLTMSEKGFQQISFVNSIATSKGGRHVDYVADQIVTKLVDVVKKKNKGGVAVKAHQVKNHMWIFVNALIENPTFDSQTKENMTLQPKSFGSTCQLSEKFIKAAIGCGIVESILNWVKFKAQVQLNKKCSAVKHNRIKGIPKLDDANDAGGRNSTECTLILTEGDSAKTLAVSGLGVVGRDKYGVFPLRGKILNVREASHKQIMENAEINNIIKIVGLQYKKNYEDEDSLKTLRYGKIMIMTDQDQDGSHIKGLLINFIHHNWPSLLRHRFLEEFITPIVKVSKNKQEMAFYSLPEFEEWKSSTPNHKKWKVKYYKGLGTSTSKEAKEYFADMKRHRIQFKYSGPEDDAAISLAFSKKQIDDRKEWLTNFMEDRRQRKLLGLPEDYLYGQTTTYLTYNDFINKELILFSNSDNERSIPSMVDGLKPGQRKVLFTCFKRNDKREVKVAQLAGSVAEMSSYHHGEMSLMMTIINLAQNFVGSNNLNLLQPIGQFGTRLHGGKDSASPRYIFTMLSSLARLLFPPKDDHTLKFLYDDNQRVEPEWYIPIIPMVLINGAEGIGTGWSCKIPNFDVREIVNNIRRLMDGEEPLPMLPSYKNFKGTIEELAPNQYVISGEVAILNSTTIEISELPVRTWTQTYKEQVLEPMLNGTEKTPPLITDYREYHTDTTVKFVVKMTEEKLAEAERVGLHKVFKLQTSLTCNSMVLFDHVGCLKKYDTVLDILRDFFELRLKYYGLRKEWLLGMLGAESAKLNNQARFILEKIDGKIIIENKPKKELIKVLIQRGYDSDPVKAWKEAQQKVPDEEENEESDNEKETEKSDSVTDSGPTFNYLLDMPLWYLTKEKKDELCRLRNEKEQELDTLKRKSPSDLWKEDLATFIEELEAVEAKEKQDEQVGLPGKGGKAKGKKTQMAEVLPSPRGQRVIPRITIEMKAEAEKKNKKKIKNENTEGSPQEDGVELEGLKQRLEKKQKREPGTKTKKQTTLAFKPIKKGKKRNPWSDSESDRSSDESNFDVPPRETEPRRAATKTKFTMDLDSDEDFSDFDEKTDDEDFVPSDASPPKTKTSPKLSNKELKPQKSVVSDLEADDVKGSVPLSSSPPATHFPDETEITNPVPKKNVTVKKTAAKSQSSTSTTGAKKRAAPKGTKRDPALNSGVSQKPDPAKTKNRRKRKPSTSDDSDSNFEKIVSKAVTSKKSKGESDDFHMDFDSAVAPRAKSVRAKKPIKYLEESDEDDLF

SMILES: CN(C)C(=S)N/N=C/c1ccc2ccccc2n1
- inhibition [1]: Dose-dependent effect
- inhibition [2]: Active
- inhibition [3]: Active
- IC50 (KB): 770 nM
- Activity (HL60/MX2): Active
- inhibition [4]: Dose-dependent effect
- inhibition (HT-29 [5]): Dose-dependent effect
- IC50 [6]: 300 nM
- inhibition (active/not active) [7]: Active
- inhibition [8]: inactive
- IC50 (A-375): 20 nM
- IC50 (K562): 60 nM
- IC50 (Bel-7402): 180 nM
- Activity (Mus musculus [9]): 29 g
- IC50 (LoVo): 60 nM
- inhibition [10]: 22%
- Kd [11]: 18300 nM
- inhibition [12]: inactive
- Activity (HT-29 [13]): Active
- IC50 (HT-29 [14]): 20 nM
- IC50 [15]: 200 nM
- inhibition [16]: inactive
- Activity (Mus musculus [17]): 20 g
- inhibition (HT-29 [18]): Active
- Activity (Mus musculus [19]): 23.9 g
- inhibition in vivo at 25 mg/kg/day (CCRF S-180): 35.8%
- inhibition [20]: Active
- IC50 (HL-60): 50 nM
